The test system of one series is dengue virus type 2. Put plainly: Antiviral activity against dengue virus 2 infected in human HuH7 cells after 72 hrs by Western blot and ECL detection based assay. The class given is functional, organism-based. As to conditions: Huh-7, 72 h. Put shortly: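 Huh-7 cells (ATCC) in DMEM with 10% FBS, 1% nonessential amino acids and 1% antibiotic-antimycotic, 37 °C, 5% CO2. Seeded at 5 × 10^4 cells/mL/well for 12–16 h, then infected with DENV-2 strain 16681 at MOI 0.2 for 2 h at 37 °C. Washed with PBS and refed with compound in DMEM–10% FBS. At 72 h p.i., NS2B Western blot with GAPDH loading control and ECL detection. Ribavirin as reference.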
In general terms: A western blot detects proteins with antibodies after separation by electrophoresis.

Series [1] in a line: Cytotoxicity against human HuH7 cells after 72 hrs by MTS assay. The class given is cell-based, Huh-7. In general terms: Tetrazolium assays rely on reduction of a dye to a coloured formazan, in cell work by metabolically active cells.
Series [2] in a line: Selectivity index, ratio of CC50 against human HuH7 cells to EC50 against dengue virus 2. Type of series: toxicity, cell-based, Huh-7. The conditions noted are these: read-out: Ratio CC50/EC50.

`CC[C@H](C)C(=O)O[C@@H]1[C@@H]2C(=O)[C@](C)(C3CC[C@]4(C)[C@@H](CC(=O)O[C@H]4c4ccoc4)[C@]34O[C@H]24)[C@@H]([C@@H](O)C(=O)OC)C1(C)C` (some centres undefined) came in with a half-maximal effective concentration (EC50) with dengue virus type 2 of 7.2 µM. Moreover, the CC50 at 72 h in series [1] was above 200 µM. In series [2], the selectivity ratio is above 27.7.
In the same order, the values of `C/C=C(\C)C(=O)O[C@@H]1[C@H]2C=C3[C@@H]4CC(=O)O[C@@H](c5ccoc5)[C@]4(C)CC[C@@H]3[C@@](C)(C2=O)[C@@H]([C@@H](OC(C)=O)C(=O)OC)C1(C)C` are 6.3 µM, 83 µM and 13.2.
As for `CC1(C)C(=O)C=C[C@]2(C)[C@H]3CC[C@@]4(C)[C@H](c5ccoc5)OC(=O)[C@H]5O[C@]54[C@]3(C)[C@H](O)C[C@@H]12` [DEACETYLGEDUNIN], in the series on dengue virus type 2, the EC50 was 12.5 µM. For the same compound, the CC50 at 72 h in series [1] is 105 µM. Moreover, in series [2], the selectivity ratio was found to be 8.4.
Consider `C=C1[C@@H]2CC[C@@]3(C)[C@H](c4ccoc4)OC(=O)C[C@]13O[C@H]1CC(=O)C(C)(C)[C@H](CC(=O)OC)[C@]12C` [METHYLANGOLENSATE], for which, in the series with dengue virus type 2, a half-maximal response (EC50) required 4.3 µM. In series [1], this compound had a CC50 at 72 h of 116 µM. In addition, the selectivity ratio in series [2] came to 27.
In the case of `NC(=O)c1ncn([C@@H]2O[C@H](CO)[C@@H](O)[C@H]2O)n1` [RIBAVIRIN], in the series with dengue virus type 2, the EC50 was found to be 12.6 µM. The selectivity ratio in series [2] stood at 4.47.

Broadly, the EC50 is the concentration that produces a half-maximal response. High values mean lower potency in that assay, low ones higher potency in that assay. The CC50 is the concentration giving 50% cytotoxicity. Read a high CC50 as better tolerance by the cells.

These data come from ChEMBL document CHEMBL3351709, “Limonoids from the seeds of Swietenia macrophylla with inhibitory activity against dengue virus 2” (J Nat Prod, 2014).
